Reference: ChEMBL document CHEMBL3108706, “Design, synthesis, and biological activity of novel dicoumarol glucagon-like peptide 1 conjugates” (J Med Chem, 2013)
Calls of active or inactive are those of the source. The rule behind the calls is not given here.

How the values were obtained:
Rattus norvegicus [1] = assay: Anticoagulant activity in Sprague-Dawley rat assessed as prothombin time at 150 nmol/kg, iv administered for 6 days measured on day 7 by coagulometric analysis (reference value: 13.5 +/- 0.32 secs); type: functional
Rattus norvegicus [2] = assay: Anticoagulant activity in Sprague-Dawley rat assessed as prothombin time at 25 nmol/kg, iv administered for 6 days measured on day 7 by coagulometric analysis (reference value: 13.5 +/- 0.32 secs); type: functional
Mus musculus [3] = assay: Antidiabetic activity in C57BL/6J-m+/+Leprdb (db/db) mouse assessed as reduction of blood glucose AUC (0 to 48 hrs) at 25 nmol/kg, ip administered for 0.5 hrs; type: functional, organism-based
Outline: (§1)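 Non-fasted male db/db mice (7 weeks, free access to food and water) got a single ip injection (25 or 150 nmol/kg) or saline. Mean ± SD, n = 6.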

Mus musculus [4] = assay: Hypoglycemic activity in C57BL/6J-m+/+Leprdb (db/db) mouse assessed as time required to reduce plasma glucose level below 8.35 mM at 150 nmol/kg, ip administered for 0.5 hrs; type: functional
Outline: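 Non-fasted male db/db mice (7 weeks, free access to food and water) got a single ip injection (25 or 150 nmol/kg) or saline. Glucose AUC0−48h and the time for glucose to return below 8.35 mM were derived. Mean ± SD, n = 6.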

Mus musculus [5] = assay: Hypoglycemic activity in C57BL/6J-m+/+Leprdb (db/db) mouse assessed as time required to reduce plasma glucose level below 8.35 mM at 25 nmol/kg, ip administered for 0.5 hrs; type: functional; outline: as §1
Mus musculus [6] = assay: Hypoglycemic activity in C57BL/6J-m+/+Leprdb (db/db) mouse assessed as reduction of plasma glucose level at 25 nmol/kg, ip administered 0.5 hrs prior to glucose challenge measured after 18 to 21 hrs by IPGTT (reference value: >30 mM); type: functional
Mus musculus [7] = assay: Hypoglycemic activity in C57BL/6J-m+/+Leprdb (db/db) mouse assessed as reduction of plasma glucose level at 25 nmol/kg, ip administered 0.5 hrs prior to glucose challenge measured at 21.5 hrs by IPGTT (reference value: >30 mM); type: functional
Mus musculus [8] = assay: Hypoglycemic activity in C57BL/6J-m+/+Leprdb (db/db) mouse assessed as reduction of plasma glucose level at 25 nmol/kg, ip administered 0.5 hrs prior to glucose challenge measured at 21.5 to 24 hrs by IPGTT; type: functional, organism-based
Mus musculus [9] = assay: Hypoglycemic activity in C57BL/6J-m+/+Leprdb (db/db) mouse assessed as reduction of plasma glucose level at 25 nmol/kg, ip administered 0.5 hrs prior to glucose challenge measured up to 17 hrs by IPGTT (reference value: >30 mM); type: functional
[10] = Mean residence time in Sprague-Dawley rat at 15 nmol/kg, sc by LC-MS/MS analysis; type: ADME, organism-based; conditions: in vivo
[11] = Elimination half life in Sprague-Dawley rat at 15 nmol/kg, sc by LC-MS/MS analysis; type: ADME, organism-based; conditions: in vivo, read-out: beta t1/2 (converted)
Rattus norvegicus [12] = assay: AUC (0 to infinity) in Sprague-Dawley rat at 15 nmol/kg, sc by LC-MS/MS analysis; type: ADME, organism-based, Plasma; parameters: dose 15 nmol/kg, route subcutaneous, time infinity; conditions: in vivo
[13] = Cmax in Sprague-Dawley rat at 15 nmol/kg, sc by LC-MS/MS analysis; type: ADME, organism-based; parameters: dose 15 nmol/kg, route subcutaneous; conditions: in vivo
[14] = Tmax in Sprague-Dawley rat at 15 nmol/kg, sc by LC-MS/MS analysis; type: ADME, organism-based; conditions: in vivo
Rattus norvegicus [15] = assay: Antidiabetic activity in Sprague-Dawley rat assessed as reduction of plasma glucose level at 25 nmol/kg, ip administered 0.5 hrs prior to glucose challenge measured at 15 to 60 mins by OGTT; type: functional, organism-based
Rattus norvegicus [16] = assay: Antidiabetic activity in Sprague-Dawley rat assessed as increase of plasma insulin level at 25 nmol/kg, ip administered 0.5 hrs prior to glucose challenge measured for 120 mins by ELISA; type: functional, organism-based
Outline: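 SD rats (200−250 g, n = 6/group) were fasted 12 h and given compound ip (25 nmol/kg) or saline 0.5 h before oral glucose (10 g/kg). Tail-vein blood glucose was read with a meter at −30, 0, 15, 30, 45, 60, 90, 120 and 180 min. Insulin was measured by rat insulin ELISA. Mean ± SD.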

Rattus norvegicus [17] = assay: Antidiabetic activity in Sprague-Dawley rat assessed as increase of plasma insulin level at 25 nmol/kg, ip administered 0.5 hrs prior to glucose challenge measured at 45 mins by ELISA; type: functional
Rattus norvegicus [18] = assay: Antidiabetic activity in Sprague-Dawley rat assessed as reduction of plasma glucose level at 25 nmol/kg, ip administered 0.5 hrs prior to glucose challenge by OGTT (reference value: 13.32 +/- 1.84 mM); type: functional
albumin = albumin (Homo sapiens, UniProt P02768); assay: Binding affinity to human serum albumin at 100 ug/mL after 3 hrs relative to control; type: ADME; conditions: read-out: PB (converted)
Outline: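 Peptide at 100 μg/mL in PBS (50 μL) was incubated with HSA-conjugated Sepharose resin for 3 h at 25 °C, then centrifuged (1000 rpm, 10 min). Unbound peptide in the supernatant was quantified by micro BCA assay. Nonspecific adsorption was corrected with NHS-inactivated, albumin-free resin.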

[19] = Half life in Sprague-Dawley rat plasma at 1000 ng/mL by LC-MS/MS analysis; type: ADME, cell-free
[20] = target: Glucagon-like peptide 1 receptor (Homo sapiens, UniProt P43220); assay: Activation of human GLP-1 receptor overexpressed in HEK293 cells assessed as cAMP accumulation after 20 mins by HTRF assay; type: functional, cell-based
Rattus norvegicus [21] = assay: Antidiabetic activity in Sprague-Dawley rat assessed as increase of plasma insulin level at 25 nmol/kg, ip administered 0.5 hrs prior to glucose challenge measured at 15 mins by ELISA; type: functional
Mus musculus [22] = assay: Antidiabetic activity in C57BL/6J-m+/+Leprdb (db/db) mouse assessed as reduction of blood glucose level at 50 nmol/kg, ip qd administered for 49 days followed by glucose challenge on day 52 measured after 120 mins post glucose challenge by IPGTT; type: functional, organism-based
Outline: (§2)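 Mice from the 49-day once-daily ip dosing study (db/db, n = 8/group) were tested by IPGTT on day 0 and day 52, 3 days after the last dose. They were fasted 18 h, challenged ip with 1 g/kg glucose, and tail-vein glucose was read with a meter at 0, 15, 30, 45, 60, 90 and 120 min.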

Mus musculus [23] = assay: Antidiabetic activity in C57BL/6J-m+/+Leprdb (db/db) mouse assessed as reduction of blood glucose level at 25 nmol/kg, ip qd administered for 49 days followed by glucose challenge on day 52 measured after 120 mins post glucose challenge by IPGTT; type: functional, organism-based; outline: as §2
Mus musculus [24] = assay: Antidiabetic activity in C57BL/6J-m+/+Leprdb (db/db) mouse assessed as reduction of blood glucose level at 50 nmol/kg, ip qd administered for 49 days followed by glucose challenge on day 52 measured up to 90 mins post glucose challenge by IPGTT; type: functional, organism-based; outline: as §2
Mus musculus [25] = assay: Antidiabetic activity in C57BL/6J-m+/+Leprdb (db/db) mouse assessed as reduction of blood glucose level at 25 nmol/kg, ip qd administered for 49 days followed by glucose challenge on day 52 measured up to 90 mins post glucose challenge by IPGTT; type: functional, organism-based; outline: as §2
Mus musculus [26] = assay: Antidiabetic activity in ip dosed C57BL/6J-m+/+Leprdb (db/db) mouse assessed as suppression of body weight gain administered as qd measured over 7 weeks of drug treatment; type: functional, organism-based
Outline: (§3)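 Male and female db/db mice (6 weeks, n = 8/group) were matched on HbA1c and given ip injections once daily for 49 days (25 or 50 nmol/kg; comparator 25 nmol/kg; saline controls). Wild-type C57BL/6 littermates served for normalization. HbA1c was measured weekly and body weight daily.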

Mus musculus [27] = assay: Antidiabetic activity in C57BL/6J-m+/+Leprdb (db/db) mouse assessed as reduction of HbA1c level at 25 to 50 nmol/kg, ip qd measured over 7 weeks of drug treatment; type: functional, organism-based; outline: as §3
Rattus norvegicus [28] = assay: Anticoagulant activity in Sprague-Dawley rat assessed as activated […] time at 150 nmol/kg, iv administered for 6 days measured on day 7 by coagulometric analysis (reference value: 26.5 +/- 0.81 secs); type: functional
Rattus norvegicus [29] = assay: Anticoagulant activity in Sprague-Dawley rat assessed as activated […] time at 25 nmol/kg, iv administered for 6 days measured on day 7 by coagulometric analysis (reference value: 26.5 +/- 0.81 secs); type: functional
Rattus norvegicus [30] = assay: Anticoagulant activity in Sprague-Dawley rat assessed as thombin time at 150 nmol/kg, iv administered for 6 days measured on day 7 by coagulometric analysis (reference value: 19.38 +/- 0.72 secs); type: functional
Rattus norvegicus [31] = assay: Anticoagulant activity in Sprague-Dawley rat assessed as thombin time at 25 nmol/kg, iv administered for 6 days measured on day 7 by coagulometric analysis (reference value: 19.38 +/- 0.72 secs); type: functional
Rattus norvegicus [32] = assay: Anticoagulant activity in Sprague-Dawley rat assessed as prothombin time at 1 umol/kg, iv administered for 6 days measured on day 7 by coagulometric analysis (reference value: 13.5 +/- 0.32 secs); type: functional
Rattus norvegicus [33] = assay: Anticoagulant activity in Sprague-Dawley rat assessed as activated […] time at 1 umol/kg, iv administered for 6 days measured on day 7 by coagulometric analysis (reference value: 26.5 +/- 0.81 secs); type: functional
Rattus norvegicus [34] = assay: Anticoagulant activity in Sprague-Dawley rat assessed as thombin time at 1 umol/kg, iv administered for 6 days measured on day 7 by coagulometric analysis (reference value: 19.38 +/- 0.72 secs); type: functional

Sequence of albumin (P02768 whole entry): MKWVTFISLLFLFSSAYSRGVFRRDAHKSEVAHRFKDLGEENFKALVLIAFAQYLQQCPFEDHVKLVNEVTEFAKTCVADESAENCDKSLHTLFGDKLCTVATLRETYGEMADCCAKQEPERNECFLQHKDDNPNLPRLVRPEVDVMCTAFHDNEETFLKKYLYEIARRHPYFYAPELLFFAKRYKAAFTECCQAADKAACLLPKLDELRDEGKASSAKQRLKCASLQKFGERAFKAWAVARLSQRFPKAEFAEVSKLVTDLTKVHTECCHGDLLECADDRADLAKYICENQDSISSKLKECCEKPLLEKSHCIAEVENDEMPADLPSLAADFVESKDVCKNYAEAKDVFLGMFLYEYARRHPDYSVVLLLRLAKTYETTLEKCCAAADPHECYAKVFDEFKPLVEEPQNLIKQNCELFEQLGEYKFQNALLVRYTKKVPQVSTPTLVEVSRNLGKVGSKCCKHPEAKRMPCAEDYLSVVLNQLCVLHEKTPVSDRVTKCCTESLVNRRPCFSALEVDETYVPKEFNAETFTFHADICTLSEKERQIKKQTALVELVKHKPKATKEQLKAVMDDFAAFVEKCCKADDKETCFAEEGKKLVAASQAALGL
Sequence of Glucagon-like peptide 1 receptor (P43220 whole entry): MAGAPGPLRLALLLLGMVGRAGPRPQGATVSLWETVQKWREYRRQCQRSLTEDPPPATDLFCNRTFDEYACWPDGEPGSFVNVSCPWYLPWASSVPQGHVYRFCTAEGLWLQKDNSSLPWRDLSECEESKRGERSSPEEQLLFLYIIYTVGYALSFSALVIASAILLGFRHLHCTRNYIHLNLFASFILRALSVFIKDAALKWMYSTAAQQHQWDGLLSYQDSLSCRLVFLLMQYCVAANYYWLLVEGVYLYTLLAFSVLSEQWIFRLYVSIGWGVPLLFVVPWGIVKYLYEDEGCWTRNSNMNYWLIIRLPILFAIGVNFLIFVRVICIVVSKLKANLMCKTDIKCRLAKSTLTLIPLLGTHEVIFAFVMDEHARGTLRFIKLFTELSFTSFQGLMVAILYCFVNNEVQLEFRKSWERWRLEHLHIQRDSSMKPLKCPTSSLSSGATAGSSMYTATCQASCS

## CC[C@H](C)[C@H](NC(=O)[C@H](Cc1ccccc1)NC(=O)[C@H](CCC(=O)O)NC(=O)[C@H](CCCCN)NC(=O)[C@H](C)NC(=O)[C@H](C)NC(=O)[C@H](CCC(N)=O)NC(=O)CNC(=O)[C@H](CCC(=O)O)NC(=O)[C@H](CC(C)C)NC(=O)[C@H](Cc1ccc(O)cc1)NC(=O)[C@H](CO)NC(=O)[C@H](CSC1CC(=O)N(CCCCCCCCCCCC(=O)Nc2ccc(C(c3c(O)c4ccccc4oc3=O)c3c(O)c4ccccc4oc3=O)cc2)C1=O)NC(=O)[C@@H](NC(=O)[C@H](CC(=O)O)NC(=O)[C@H](CO)NC(=O)[C@@H](NC(=O)[C@H](Cc1ccccc1)NC(=O)[C@@H](NC(=O)CNC(=O)[C@H](CCC(=O)O)NC(=O)CNC(=O)[C@@H](N)Cc1cnc[nH]1)[C@@H](C)O)[C@@H](C)O)C(C)C)C(=O)N[C@@H](C)C(=O)N[C@@H](Cc1c[nH]c2ccccc12)C(=O)N[C@@H](CC(C)C)C(=O)N[C@H](C(=O)N[C@@H](CCCCN)C(=O)NCC(=O)N[C@@H](CCCNC(=N)N)C(N)=O)C(C)C (stereo not given in full)
Rattus norvegicus [1]
  PT: 13.55 s
Rattus norvegicus [2]
  PT: 13.39 s
Mus musculus [3]
  Activity: Active
Mus musculus [4]
  Time: 35.8 h
Mus musculus [5]
  Time: 24.7 h
Mus musculus [6]
  Activity: <16 mM
Mus musculus [7]
  Activity: 13.8 mM
Mus musculus [8]
  Activity: Active
Mus musculus [9]
  Activity: <12 mM
[10]
  MRT: 33.8 h
[11]
  half-life: 22.1 h
Rattus norvegicus [12]
  AUC: 40600 ng·h/mL
[13]
  Cmax: 880 ng/mL
[14]
  Tmax: 1.82 h
Rattus norvegicus [15]
  Activity: Active
Rattus norvegicus [16]
  Activity: Active
Rattus norvegicus [17]
  Activity: 582.08 pM
Rattus norvegicus [18]
  Activity: 6.9 mM
albumin
  fraction unbound at 3 h, 100 ug/mL: 0.036
[19]
  half-life at 1000 ng/mL: 67.9 h
[20]
  EC50: 0.0368 nM
Rattus norvegicus [21]
  Activity: 1274.72 pM
Mus musculus [22]
  Activity: inactive
Mus musculus [23]
  Activity: inactive
Mus musculus [24]
  Activity: Active
Mus musculus [25]
  Activity: Active
Mus musculus [26]
  Activity: Dose-dependent effect
Mus musculus [27]
  Activity: Active
Rattus norvegicus [28]
  APTT: 26.38 s
Rattus norvegicus [29]
  APTT: 26.39 s
Rattus norvegicus [30]
  TT: 19.49 s
Rattus norvegicus [31]
  TT: 19.63 s

## O=c1oc2ccccc2c(O)c1Cc1c(O)c2ccccc2oc1=O [DICUMAROL]
Rattus norvegicus [32]
  PT: 25.22 s
Rattus norvegicus [33]
  APTT: 56.36 s
Rattus norvegicus [34]
  TT: 36.85 s
